Results from PMC5767125 (Journal of medicinal chemistry, 2017).

Tests used:
[1] = biological target: D3R (Homo sapiens, UniProt P35462); test: Inhibition of forskolin-dependent stimulation of adenylyl cyclase; type: cell-based; conditions: compound at 10x the Ki value; efficacy relative to full agonist Quinpirole
How it was run: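 Test compound at 10x its Ki, assessed for inhibiting forskolin-dependent adenylyl cyclase stimulation. Output is mean percent efficacy ± SEM relative to the full agonist quinpirole.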

[2] = biological target: T1, 5-HT2c receptor (Homo sapiens, UniProt P28335); test: 5-HT2c receptor binding; conditions: data not shown; comparable to those at 5-HT1AR
T1 sequence (P28335 33-458): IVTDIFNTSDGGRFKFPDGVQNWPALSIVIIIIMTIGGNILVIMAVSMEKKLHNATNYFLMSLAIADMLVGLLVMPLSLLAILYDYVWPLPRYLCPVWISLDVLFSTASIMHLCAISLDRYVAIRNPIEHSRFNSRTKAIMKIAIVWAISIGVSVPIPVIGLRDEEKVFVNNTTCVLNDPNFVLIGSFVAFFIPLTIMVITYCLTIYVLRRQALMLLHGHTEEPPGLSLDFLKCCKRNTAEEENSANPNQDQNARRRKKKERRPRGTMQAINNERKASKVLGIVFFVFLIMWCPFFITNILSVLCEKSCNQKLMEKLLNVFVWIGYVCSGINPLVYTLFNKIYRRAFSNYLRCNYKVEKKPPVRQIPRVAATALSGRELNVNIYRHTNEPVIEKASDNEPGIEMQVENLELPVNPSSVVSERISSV

[3] = biological target: 5-HT2A receptor (Homo sapiens, UniProt P28223); test: 5-HT2A receptor binding; conditions: data not shown; comparable to those at 5-HT1AR
Chain of 5-HT2A receptor (P28223 whole entry): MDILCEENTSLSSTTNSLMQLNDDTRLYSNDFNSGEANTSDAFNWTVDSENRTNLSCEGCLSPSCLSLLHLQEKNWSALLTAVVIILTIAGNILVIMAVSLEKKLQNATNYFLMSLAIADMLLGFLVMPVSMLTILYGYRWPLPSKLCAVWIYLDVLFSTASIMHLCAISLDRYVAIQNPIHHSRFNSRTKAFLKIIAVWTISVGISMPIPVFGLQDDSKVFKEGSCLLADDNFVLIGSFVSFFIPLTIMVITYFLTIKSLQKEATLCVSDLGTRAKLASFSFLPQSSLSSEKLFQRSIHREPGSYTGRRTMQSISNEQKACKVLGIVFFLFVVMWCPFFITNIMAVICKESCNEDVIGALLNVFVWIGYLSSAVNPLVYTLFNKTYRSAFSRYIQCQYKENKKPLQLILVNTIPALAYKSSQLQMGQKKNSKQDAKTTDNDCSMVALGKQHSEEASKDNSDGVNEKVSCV

Chain of D3R (P35462 whole entry): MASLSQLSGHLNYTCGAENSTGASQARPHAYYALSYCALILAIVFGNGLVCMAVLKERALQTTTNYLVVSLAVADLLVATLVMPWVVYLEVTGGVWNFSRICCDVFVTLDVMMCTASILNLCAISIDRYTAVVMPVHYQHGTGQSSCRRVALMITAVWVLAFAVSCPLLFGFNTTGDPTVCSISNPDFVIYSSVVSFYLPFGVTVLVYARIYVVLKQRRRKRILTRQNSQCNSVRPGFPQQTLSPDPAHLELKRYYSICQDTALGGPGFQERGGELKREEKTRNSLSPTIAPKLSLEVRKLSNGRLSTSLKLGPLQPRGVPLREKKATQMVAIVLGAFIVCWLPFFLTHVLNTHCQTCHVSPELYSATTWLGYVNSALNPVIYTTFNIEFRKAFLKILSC

functional activity, adenylyl cyclase assay [1] | binding affinity at 5-HT2c receptor [2] | binding affinity at 5-HT2A receptor [3] | SMILES
partial agonist | low binding affinities | low binding affinities | COc1ccccc1N1CCC2(CCN(CCCSc3nnc(-c4ccccc4)n3C)CC2)CC1 [Compound 15a]
low activity | low binding affinities | low binding affinities | COc1ccccc1N1CCC2(CCN(CCCSc3nnc(-c4ccccc4)n3C)CC2)C1 [Compound 14]
low activity | low binding affinities | low binding affinities | Cn1c(SCCCN2CCC3(CC2)CCN(c2ccc(F)cc2)CC3)nnc1-c1ccccc1 [Compound 15c]
